Measured values of several laboratories.

| SMILES | system | setting | endpoint | result |
| --- | --- | --- | --- | --- |
| N#Cc1ccc(Nc2nc(N)cc(Oc3c(F)cc(-c4ccc(C#N)cc4)cc3F)n2)cc1 | Sprague-Dawley rat, plasma | intravenous, 1 mg/kg | clearance | 54.6 mL/min/kg |
| Oc1c(-n2ccnn2)cnn1-c1cc(N2CCOCC2)ncn1 | male rat, blood | intravenous, 5 mg/kg | clearance | 18.3 mL/min/kg |
| Oc1cc(O)cc(-c2cc3ccc(O)cc3o2)c1 | male rat, plasma | intravenous, 5 mg/kg | clearance | 89.5 mL/min/kg |
| CCc1nc(C(N)=O)c(Nc2ccc(N3CCC(N4CCN(C)CC4)CC3)c(OC)c2)nc1NC1CCOCC1 | rat, plasma | oral, 10 mg/kg | CL/F | 0.9 L/h |
| COc1ccc2c(=O)n(C)c(-c3ccccc3)nc2c1 | male Sprague-Dawley rat, plasma | intravenous, 2 mg/kg | clearance | 39 mL/min/kg |
| Cc1nn2c(-c3c(C)nn(C)c3-c3ccc(C(F)(F)F)cc3)nc(CO)c2c(=O)[nH]1 | male Wistar rat, plasma | intravenous, 1 mg/kg | clearance | 28 mL/min/kg |
| Oc1c(Br)cc(Cl)c2cccnc12 | Sprague-Dawley rat, plasma | intravenous, 2 mg/kg | clearance | 27.8 mL/min/kg |
| CNC(=O)c1c(C)oc2cc(Oc3ncnc4cc(OC)c(OC)cc34)ccc12 | Sprague-Dawley rat, plasma | oral, 1 mg/kg, single dose | CL/F | 3.5 mL/min/kg |
| CNCc1cc(-c2ccccc2F)n(S(=O)(=O)c2cccnc2)c1 | Sprague-Dawley rat, plasma | oral, 10 mg/kg | CL/F | 293 mL/min/kg |
| COCCOC(=O)C1=C(C)NC(C)=C(C(=O)OC(C)C)C1c1cccc([N+](=O)[O-])c1 (stereo not shown) | male Sprague-Dawley rat, plasma | oral, 12 mg/kg | CL/F | 0.0943 mL/min/kg |
| C=CC(=O)Nc1cc(Nc2nccc(Nc3cc(Cl)c(F)cc3C(C)(C)O)n2)c(OC)cc1N1CC[C@@H](N(C)C)C1 | Wistar rat, plasma | intravenous, 3 mg/kg | clearance | 30.8 mL/min/kg |
| CCCC[C@@H]1NC(=O)[C@H](Cc2ccc(O)cc2)NC(=O)[C@@H]2CCCN2C(=O)[C@H](CC(=O)O)NC(=O)[C@H](C)NC(=O)[C@H](Cc2ccccc2)NC(=O)[C@@H]2CSCCC(=O)N3CN(CN(C3)C(=O)CCSC[C@@H](C(=O)N[C@@H](C)C(N)=O)NC1=O)C(=O)CCSC[C@H](NC(C)=O)C(=O)N[C@@H](CC(C)(C)C)C(=O)N1CCC[C@H]1C(=O)N[C@@H](CCC(=O)O)C(=O)N[C@H](CCCCNC(=O)CCc1cn(CCOCCOCCOCCOCCOCCOCCOCCOCCOCCOCCNC(=O)CCOCCN(CCOCCC(=O)NCCOCCOCCOCCOCCOCCOCCOCCOCCOCCOCCn3cc(CCC(=O)NCCCC[C@H]4NC(=O)[C@H](CCC(=O)O)NC(=O)[C@@H]5CCCN5C(=O)[C@H](CC(C)(C)C)NC(=O)[C@@H](NC(C)=O)CSCCC(=O)N5CN6CN(C5)C(=O)CCSC[C@H](NC(=O)[C@H](Cc5ccc(O)cc5)NC(=O)[C@@H]5CCCN5C4=O)C(=O)N[C@@H](Cc4ccccc4)C(=O)N[C@@H](C)C(=O)N[C@@H](CC(=O)O)C(=O)N4CCC[C@H]4C(=O)N[C@@H](Cc4ccc(O)cc4)C(=O)N[C@@H](CCCC)C(=O)N[C@H](C(=O)N[C@@H](C)C(N)=O)CSCCC6=O)nn3)CCOCCC(=O)NCCOCCOCCOCCOCCOCCOCCOCCOCCOCCOCCn3cc(CCC(=O)N[C@H]4CSCCC(=O)N5CN6CN(C5)C(=O)CCSC[C@H](NC(=O)[C@@H](CC(=O)O)NC(=O)[C@H](Cc5cccc7ccccc57)NC(=O)[C@@H]5CCCN5C4=O)C(=O)N[C@@H](CCSC)C(=O)N[C@@H](CCCCNC(=N)N)C(=O)N[C@@H](CC(=O)O)C(=O)N[C@@H](Cc4c[nH]c5ccccc45)C(=O)N[C@@H](CO)C(=O)N[C@@H]([C@@H](C)O)C(=O)N4CCC[C@H]4C(=O)N4C[C@H](O)C[C@H]4C(=O)N[C@@H](Cc4c[nH]c5ccccc45)C(=O)N[C@H](C(N)=O)CSCCC6=O)nn3)nn1)C(=O)N1CCC[C@H]1C(=O)N[C@@H](Cc1ccc(O)cc1)C(=O)N2 | rat, plasma | intravenous, 2 mg/kg | clearance | 12 mL/min/kg |
| COc1ccc2c(Cc3ccccc3F)c3[n+](cc2c1OC)CCc1cc2c(cc1-3)OCO2.[Br-] | rat, plasma | intravenous, 5 mg/kg | clearance | 672 mL/min/kg |
